ChEMBL document CHEMBL1944515 (J Med Chem, 2012)
Active and inactive are the calls of the source. No cut-off for these calls is given here.

Tests used:
Mus musculus = test: Toxicity in BALB/c nude mouse assessed as change in body weight at 100 mg/kg, ip administered on days 0,2 and 4 measured after 1 week relative to control; format: organism-based; parameters: dose 100 mg/kg, route intraperitoneal; settings: in vivo, 168 h
Procedure, shortened: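 HT-29 cells in log phase, resuspended in serum-free RPMI 1640 at 1 × 10^7 cells/mL, inoculated 0.2 mL subcutaneously in the back of nude mice. At ~300 mm3, 18 mice were randomized to vehicle or two treatment groups. Dosing: 100 mg/kg in DMSO, ip at 0.01 mL/g, on days 0, 2 and 4. Tumor volume by caliper as (LW2)/2 and body weight recorded; n = 6 per group, mean ± SEM.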

HeLa [1] = test: Induction of apoptosis in human HeLa cells assessed as viable cells at 100 nM after 48 hrs by FITC conjugated annexin-V/PI staining-based flow cytometry (reference value: 86.7%); format: functional; settings: read-out: Activity
Procedure, shortened: (§1)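 Flow cytometry of HeLa cells after 24 or 48 h exposure, double-stained with annexin-V-FITC and propidium iodide. Excitation at 488 nm, emission at 525 nm (FITC) and 585 nm (PI). Quadrants scored as live, early apoptotic, late apoptotic or necrotic cells.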

[2] = Cytotoxicity against human CEM/VBL100 cells after 72 hrs by MTT assay; format: functional, cell-based; settings: CEM/VBL100, 72 h
Procedure, shortened: (§2)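 Cells seeded at 8 × 10^3 per well and left 18 h at 37 °C, 5% CO2, then given fresh medium with compound at a range of concentrations for 72 h; DMSO at most 0.25% final. Viability read by MTT relative to 0.25% DMSO-treated cells. […] LoVoDoxo kept in Ham's F12 with 0.1 μg/mL doxorubicin; A549-T12 kept in DMEM with 12 nM paclitaxel.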

HeLa [3] = test: Induction of apoptosis in human HeLa cells assessed as late apoptotic cells at 100 nM after 48 hrs by FITC conjugated annexin-V/PI staining-based flow cytometry (reference value: 2.9%); format: functional
HeLa [4] = test: Induction of apoptosis in human HeLa cells assessed as decrease in Bcl2 protein level at 50 to 100 nM after 48 hrs by Western blot analysis; format: functional, cell-based
Procedure, shortened: (§3)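 HeLa cells were treated for 24 or 48 h, washed in ice-cold PBS and lysed on ice for 30 min; lysates were spun at 15000g, 4 °C. 20 μg protein per lane on SDS-PAGE (7.5–15%), then PVDF. Blocked overnight at 4 °C, primary antibodies 2 h at room temperature, peroxidase secondary 60 min, ECL detection. Blots were reprobed for β-actin as loading control.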

HeLa [5] = test: Induction of apoptosis in human HeLa cells assessed as change in Bax protein expression at 50 to 100 nM after 24 to 48 hrs by Western blot analysis; format: functional, cell-based; procedure, shortened: as §3
HeLa [6] = test: Induction of cell cycle arrest in human HeLa cells assessed as G2/M phase cells at 60 nM after 24 hrs by flow cytometry; format: functional
Procedure, shortened: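 Exponentially growing HeLa cells (5 × 10^5) were treated 24 h at 15–250 nM. Cells were fixed in ice-cold 70% ethanol, lysed with RNase A/0.1% Triton X-100 buffer and stained with propidium iodide. DNA content was measured by flow cytometry to score G2/M fraction. Mean ± SEM of three independent experiments.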

HT-29 = test: Anticancer activity against human HT-29 cells xenografted in BALB/c nude mouse assessed as tumor growth inhibition at 100 mg/kg, ip administered on days 0,2 and 4 relative to vehicle treated control; format: functional; settings: HT-29, ip, route intraperitoneal, read-out: TGI
Procedure, shortened: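 HT-29 cells in log phase, suspended at 1 × 10^7 cells/mL in serum-free RPMI 1640, were inoculated (0.2 mL) into dorsal hypodermis of nude mice. At ~300 mm3, 18 mice were randomised to vehicle or two treatment groups (six per group). Dosing was 100 mg/kg ip in DMSO (0.01 mL/g) on days 0, 2 and 4. Caliper tumour volume V = LW²/2 and body weight were tracked versus vehicle.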

CCRF-CEM = test: Cytotoxicity against human CEM cells after 72 hrs by MTT assay; format: functional, cell-based; procedure, shortened: as §2
HeLa [7] = test: Induction of ROS production in human HeLa cells at 50 to 100 nM after 24 to 48 hrs by H2-DCFDA staining-based flow cytometry; format: functional, cell-based
Procedure, shortened: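 HeLa cells were exposed for 24 or 48 h, then stained with hydroethidine or H2-DCFDA for ROS and read by flow cytometry. DMSO ≤0.25%. Mean ± SEM of three independent experiments.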

MCF7 = test: Cytotoxicity against human MCF7 cells after 72 hrs by MTT assay; format: functional, cell-based; settings: MCF7, 72 h
Bos taurus = organism: Bos taurus; test: Displacement of [3H]colchicine from bovine tubulin at 5 uM by DEAE-cellulose filter method
Procedure, shortened: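 Inhibition of [3H]colchicine binding was measured in mixtures of 1 μM tubulin, 5 μM [3H]colchicine and 5 μM test compound. Results are percent inhibition of binding.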

HeLa [8] = test: Induction of mitochondrial depolarization in human HeLa cells assessed as JC1 monomer level after 48 hrs by JC1-based fluorescent staining (reference value: 0.8%); format: functional
Procedure, shortened: (§4)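 Mitochondrial membrane potential in HeLa cells after 24 or 48 h incubation, measured with the JC-1 dye by flow cytometry. Aggregates read as red (590 nm) and monomers as 530 nm; output is the percentage of depolarized cells. Mean ± SEM of three independent experiments.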

LoVo = test: Resistance ratio of IC50 for human doxorubicin-resistant LoVo cells to human LoVo cells; format: functional
HeLa [9] = test: Induction of apoptosis in human HeLa cells assessed as increase in annexin-V positive apoptotic cells at 50 to 100 nM by FITC conjugated annexin-V/PI staining-based flow cytometry; format: functional, cell-based; settings: TDE = time-dependent effect; procedure, shortened: as §1
[10] = Cytotoxicity against human A549-T12 cells after 72 hrs by MTT assay; format: functional, cell-based; settings: A549, 72 h; procedure, shortened: as §2
HeLa [11] = test: Induction of mitochondrial depolarization in human HeLa cells after 24 to 48 hrs by JC1-based fluorescent staining; format: functional, cell-based; procedure, shortened: as §4
HeLa [12] = test: Induction of apoptosis in human HeLa cells assessed as early apoptotic cells at 100 nM after 48 hrs by FITC conjugated annexin-V/PI staining-based flow cytometry (reference value: 9.6%); format: functional; procedure, shortened: as §1
HeLa [13] = test: Induction of apoptosis in human HeLa cells assessed as increase in annexin-V positive apoptotic cells after 24 to 48 hrs by FITC conjugated annexin-V/PI staining-based flow cytometry; format: functional, cell-based; procedure, shortened: as §1
HeLa [14] = test: Induction of necrosis in human HeLa cells assessed as necrotic cells at 100 nM after 48 hrs by FITC conjugated annexin-V/PI staining-based flow cytometry (reference value: 0.7%); format: functional; procedure, shortened: as §1

CCOc1ccc(-c2nnnn2-c2cc(OC)c(OC)c(OC)c2)cc1
Activity (Mus musculus): Non-toxic
viability at 0.1 µM (HeLa [1]): 36.1%
IC50 [2]: 0.7 nM
Activity (HeLa [3]): 27.7%
Activity (HeLa [4]): Active
Activity (HeLa [5]): inactive
Activity (HeLa [6]): >80%
inhibition in vivo at 100 mg/kg (HT-29): 66%
IC50 (CCRF-CEM): 3.1 nM
Activity (HeLa [7]): Active
IC50 (MCF7): 2.3 nM
inhibition (Bos taurus): 78%
Activity (HeLa [8]): 19.1%
Ratio IC50 (LoVo): 0.64
Activity (HeLa [9]): tde
IC50 [10]: 8.2 nM
Activity (HeLa [11]): Dose-dependent effect
Activity (HeLa [12]): 34.4%
Activity (HeLa [13]): Dose-dependent effect
Activity (HeLa [14]): 1.8%
